Bioassay records from PubChem BioAssay.
PglD DTNB – C. jejuni PglD acetyltransferase inhibitors, primary screen, biochemical, DTNB colorimetric, single point | inhibition, % at 12.5 µM | 0.098% of 360,000 active | purified PglD enzyme, DTNB colorimetric CoA detection | UDP-N-acetylbacillosamine N-acetyltransferase PglD (Campylobacter jejuni); in the data active = inhibition above about 16%, passing the limit was not always enough
Yeast superoxide – reduction of superoxide in aged yeast, primary screen, HTS. S. cerevisiae aged cells, superoxide DHE fluorescence; stronger effect = lower value. superoxide response (% of plate mean), % at 10 µM. 0.18% of 330,000 active. AID 2690, 2010;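 active = superoxide response under a set limit, about three screen SD below normal, cut at about 65% in these data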;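 also: yeast aged for seven days with compound at 30 °C before DHE staining; 100% = average MFI of all compound-treated wells on the plate with controls excluded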
SUMO Mot1 rescue – yeast Mot1-301 growth rescue at high temperature, primary screen, SUMOylation pathway inhibitor project, S. cerevisiae, ATP luminescence, 38.5C. growth rescue, % at 18.8 µM. S. cerevisiae Mot1-301 growth rescue; percent above DMSO median, 100 means doubled. 1% of 320,000 active;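 active = every valid replicate shows activation above 250% relative to neutral control wells; inactive = the rest, any valid replicate at or below 250%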;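 also: OY570 slx delta 5 strain wells were the positive control but not used for scaling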
Cneo AK release – Cryptococcus neoformans cell lysis inducers, primary screen, AK release luminescence, single concentration. lysis activity, % at 15 µM. C. neoformans lysis, adenylate kinase release luminescence, 4 h; normalised: neutral wells 0, clomiphene wells 100. 0.2% of 360,000 active;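 active = mean lysis activity across replicates of at least 80%, whatever share of replicates individually reach that level; inactive = mean lysis activity below 80%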
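Test system: log-phase Cryptococcus neoformans yeast cells. Input: 5 × 10^6 yeast cells/mL. Medium: fresh YPD growth medium. Doses: single dose. Incubation: static 4 h at 37 °C with compound, 1 h detection. Measured by: luminescent adenylate kinase detection reagent. Read-out: signal increase indicating cell lysis. Benchmarks: Clomiphene.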
Ecoli rRNA inh – reduced GFP signal of wild-type E. coli, primary screen, bacterial rRNA inhibitor project, GFP/RFP fluorescence, OD600, single point. E. coli WT GFP vs humanized-ribosome RFP mutants, 24 h; stronger effect = lower value; DMSO median 0, no signal -100. GFP signal change (wild-type ribosome), % (test concentration not listed). 1.6% of 350,000 active. AID 720706, 2013;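 active = significant combined selectivity score with lowered wild-type GFP, culture density cut under 30%, mutant RFP and density less affected; inactive = any of these conditions unmet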
CR mimetic CP – superoxide lowering in aged yeast cells, confirmation, cherry picked compounds; 1% of 850 active; superoxide response (% of plate), % at 10 µM; S. cerevisiae aging, superoxide DHE fluorescence; stronger effect = lower value; shares compounds with Yeast superoxide; AID 434994, 2010;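 active = superoxide signal below 65% of the plate average of sample wells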;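 also: cells aged with compound for 7 days at 30 degrees C before staining; 100% equals mean DHE fluorescence of all compound wells on the plate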
DHE counter – DHE quenching or ROS scavenging interference in aged yeast, artefact control for yeast caloric restriction mimetic project, S. cerevisiae BY4741, flow cytometry. shares compounds with Yeast superoxide. DHE fluorescence; stronger effect = lower value. 850 tested, under 10 active. fluorescence response, % at 10 µM;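 active = fluorescence response below 15%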;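 also: percent of the mean fluorescence averaged over all compound wells on the plate; lower means stronger quenching of DHE signal or ROS scavenging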
Numbers without * were called inactive; x = not tested or not shown. Only some compounds are listed: those with a hit (about 2.2% of all), similar ones and a draw of the others.

SMILES	PglD DTNB	Yeast superoxide	SUMO Mot1 rescue	Cneo AK release	Ecoli rRNA inh	CR mimetic CP	DHE counter
COc1ccc(S(=O)(=O)Nc2cccc(Cl)c2)cc1OC	-4.6	104.2	-6.2	0.8	x	100.8	106.2
C[C@H](CO)N1C[C@H](C)[C@@H](CN(C)C)Oc2ccc(NC(=O)CCCCCC(=O)Nc3ccccc3N)cc2C1=O	6.6	x	x	0.2	5.4	x	x
C[C@@H]1CN([C@@H](C)CO)C(=O)c2cc(NC(=O)CCC(F)(F)F)ccc2O[C@@H](C)CCCCO[C@H]1CN(C)C(=O)C1CCCCC1	-0.8	x	x	-2.1	-1.2	x	x
CCCCn1c(N)c(N(CC(C)C)C(=O)c2ccc(C)o2)c(=O)[nH]c1=O	-2.1	90.2	11.0	-10.6	4.4	x	x
Cc1cccc(NC(=O)c2nc[nH]c2C(=O)N[C@@H](CC(C)C)C(=O)OCc2ccccc2)c1	4.2	63.3*	-7.4	3.6	11.1	91.2	94.4
CCSc1nnc(C)c(=O)n1COC(=O)c1ccc(S(=O)(=O)N2CCCC2)cc1	x	51.5*	-13.6	x	x	104.5	101.7
COc1ccc2c3c([nH]c2c1)[C@@H](CO)N(C(C)=O)CC31CCN(S(=O)(=O)c2cccs2)CC1	x	x	x	x	-3.2	x	x
C[C@@H]1CN([C@H](C)CO)C(=O)c2cc(-c3cccnc3)cnc2O[C@H]1CN(C)C(=O)C1CCC1	-1.7	x	x	-0.1	1.8	x	x
CCOC(=O)N1CCN(CC(=O)Nc2sc(CC)cc2C(=O)c2ccc(OC)cc2)CC1	-4.4	57.9*	-17.0	-0.1	-4.1	106.0	101.2
CC(C)C#Cc1cnc2c(c1)C(=O)N([C@@H](C)CO)C[C@@H](C)[C@H](CN(C)Cc1cncnc1)O2	6.2	x	x	-12.3	0.8	x	x
COc1ccc(CN(C)C(=O)C23CC4CC(CC(C4)C2)C3)c(OC)c1	-3.2	96.4	328.4*	0.2	-33.3	x	x
CC(C)(C)c1ccc(-c2n[nH]c(=S)n2/N=C/c2ccncc2)cc1	x	43.5*	-4.3	x	-6.4	115.4	127.3
S=C(NCCc1ccccc1)Nc1nccs1	-0.4	106.1	7.2	39.8	-22.4*	x	x
CNS(=O)(=O)c1cc(-c2nnc(Nc3ccc(CC(N)=O)cc3)c3ccccc23)ccc1C	3.5	101.3	-9.4	-0.4	-41.5	x	x
CCOc1ccc(C(=O)N2CCN(c3cccc(Cl)c3)CC2)cc1	x	115.2	227.9	x	-24.6	104.1	89.4
O=C(Cc1ccc(Cl)cc1)N1CCC2(CC1)NCCc1[nH]cnc12	-4.7	63.9*	266.5	6.0	9.2	98.7	93.3
CCCOc1c(Br)cc(C(N)=O)cc1OCC	x	115.2	315.9*	x	x	x	x
CC(C)CCNC(=O)c1cccc(S(=O)(=O)N2CCc3ccccc32)c1	-1.2	96.3	-6.3	0.1	x	x	x
COCC(=O)Nc1ccc2c(c1)OC[C@H](C)N(C(=O)c1cnccn1)C[C@H](C)[C@@H](OC)CN(C)C2=O	x	x	x	x	1.2	x	x
COc1cccc(NC(=O)CSc2nc3c([nH]c4ccccc43)c(=O)n2C)c1	x	121.5	95.6	x	2.6	x	x
CCOc1ccc(S(=O)(=O)N2CCCC2)cc1	5.3	111.8	14.6	0.9	x	109.8	108.9
COc1cccc(C(=O)Nc2nnc(S(=O)(=O)N3CCCC3)s2)c1	-7.0	116.7	-0.4	-0.2	1.0	x	x
O=C(C[C@H]1CC[C@H]2[C@@H](COC[C@H](O)CN2Cc2cccc(F)c2)O1)NCCc1ccncc1	1.1	x	x	3.2	3.5	x	x
COc1cc(C)c(S(=O)(=O)N2CCCC2)cc1C(C)C	x	91.1	1.0	x	-14.9	92.4	89.7
C/C(CC(=O)NCc1ccco1)=N\NC(=O)Cc1ccc(-c2ccccc2)cc1	x	108.7	-19.3	x	11.2	x	x
SMILES	PglD DTNB	Yeast superoxide	SUMO Mot1 rescue	Cneo AK release	Ecoli rRNA inh	CR mimetic CP	DHE counter
C[C@@H]1CCCCO[C@@H](CN(C)C(=O)c2ccccc2)[C@@H](C)CN([C@@H](C)CO)C(=O)c2cc(NS(=O)(=O)c3ccc(Cl)cc3)ccc2O1	-2.2	x	x	1.8	2.1	x	x
COc1ccc(NC2=C(C(C)=O)C(c3ccc(OC)c(OC)c3)C(C(C)=O)C(C)(O)C2)cc1 (stereo not given)	-2.3	108.8	-21.9	-17.9	x	x	x
CC(=O)c1cccc(NC(=O)CN(c2ccc(F)cc2)S(C)(=O)=O)c1	-0.3	95.9	-2.7	-4.0	2.0	x	x
CCC(=O)N[C@@H]1C=C[C@H](CC(=O)NCc2ccc(OC)cc2)O[C@H]1CO	-2.0	x	x	0.8	1.1	x	x
COc1c(C)cc(S(=O)(=O)N2CCCC2)c(C)c1C	2.1	108.9	-2.3	-3.1	x	96.8	94.5
O=C(CN1CCN(c2ccccn2)CC1)Nc1ccc(Cl)c(C(F)(F)F)c1	0.0	102.0	4.2	4.2	x	95.4	102.6
COc1ccccc1C1CC(=O)Oc2cc(C)c(Cl)cc21 (stereo not given)	2.7	93.2	x	-1.1	-20.9*	x	x
CC(=O)NC[C@H]1[C@@H](c2ccc(-c3ccccc3)cc2)[C@H](CO)N1C(=O)C1CCC1	-2.0	x	x	-11.0	-3.2	x	x
Cc1ccc(C)c(NC(=O)C(c2ccccc2)N2CCN(CC(=O)N3CCOCC3)CC2)c1 (stereo not given)	5.0	89.2	-4.4	-1.6	7.5	x	x
C[C@@H]1CCCCO[C@H](CN(C)Cc2ccc(C(F)(F)F)cc2)[C@H](C)CN([C@H](C)CO)C(=O)c2cc(NS(=O)(=O)c3ccc(F)cc3)ccc2O1	6.0	x	x	2.6	-1.3	x	x
N#CCCN(Cc1ccccc1)C(=S)NC(=O)c1ccccc1	10.6	57.2*	7.6	12.1	x	102.0	106.5
Cc1ccc(-c2noc(-c3ccccc3C(=O)NCc3ccco3)n2)cc1	x	93.0	-15.3	x	6.1	x	x
CO[C@@H]1CN(C)C(=O)c2cc(NS(=O)(=O)c3c(C)noc3C)ccc2OC[C@H](C)NC[C@@H]1C	-4.5	x	x	-0.5	2.3	x	x
COc1ccc(S(=O)(=O)N(C)C[C@@H]2OCCCC[C@@H](C)Oc3ccc(NS(=O)(=O)c4ccccc4)cc3C(=O)N([C@@H](C)CO)C[C@@H]2C)cc1	1.3	x	x	0.1	-1.4	x	x
Cc1ccc(F)cc1NC(=O)CN1CCN(c2ccccn2)CC1	x	96.9	-8.7	x	-8.1	106.5	89.2
Cc1cc(SCc2ccccc2Cl)nc(=O)[nH]1	3.2	106.5	-15.3	-6.4	-5.0	x	x
O=C(C[C@@H]1C=C[C@@H](NC(=O)Nc2cc(F)ccc2F)[C@H](CO)O1)NCCCN1CCOCC1	3.3	x	x	102.7*	2.2	x	x
